Active and inactive are the calls of the source. The calls are words filed in the database; no cut-off is given here.
What was measured:
[1] = system: Mus musculus; assay: Antiobesity activity in high fat diet-induced obese Ptpn1fl/fl null C57BL/6 mouse treated with rAAV-CMV-Cre-GFP for deletion of PTP1B assessed as reduction in body weight at 100 ug/kg, ip for 10 consecutive days; assay type: functional, organism-based
Outline: (§1)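 Male Ptpn1fl/fl, Ptpn2fl/fl or double-floxed mice: chow 8 weeks, then high-fat diet (45% energy from fat) 12 weeks. Bilateral intra-ARC stereotaxic injection of rAAV-CMV-Cre-GFP or rAAV-CMV-GFP, 100 nL/side. After 2 weeks recovery, vehicle or 100 μg/kg ip daily at 6 pm for 10 days; body weight tracked; two-way repeated-measures ANOVA with Tukey test; means ± SEM.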

[2] = target: T1, Tyrosine-protein phosphatase non-receptor type 1 (Homo sapiens, UniProt P18031); assay: Inhibition of human N-terminal His6-tagged PTP1B catalytic domain (1 to 393 residues) expressed in Escherichia coli strain Rosetta2 (DE3) using DiFMUP as substrate preincubated for 10 mins followed by substrate addition and measured after 10 mins by fluorescence assay
T1 sequence (P18031 whole entry): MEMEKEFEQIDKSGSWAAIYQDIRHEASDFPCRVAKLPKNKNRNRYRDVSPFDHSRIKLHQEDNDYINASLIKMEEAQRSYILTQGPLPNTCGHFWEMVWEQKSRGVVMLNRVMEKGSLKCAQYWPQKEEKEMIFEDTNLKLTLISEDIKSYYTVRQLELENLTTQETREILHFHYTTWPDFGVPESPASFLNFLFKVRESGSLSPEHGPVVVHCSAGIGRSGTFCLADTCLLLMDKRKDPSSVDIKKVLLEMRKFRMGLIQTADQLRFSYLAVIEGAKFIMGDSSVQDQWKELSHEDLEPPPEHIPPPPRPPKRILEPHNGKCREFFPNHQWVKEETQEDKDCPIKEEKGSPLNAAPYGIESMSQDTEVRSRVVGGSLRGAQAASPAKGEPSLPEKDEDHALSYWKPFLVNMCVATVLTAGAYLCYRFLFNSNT
Outline: (§2)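 Tag-cleaved, SEC-purified enzyme at 1 nM, preincubated 10 min with compound at 15 concentrations from 0–500 μM (5% DMSO final) in 25 mM Bis-Tris propane pH 7.5, 50 mM NaCl, 2 mM EDTA. DiFMUP added at each construct's Km (10, 7, 10, 9 μM for PTP1B1−298, PTP1B1−393, TCPTP1−296, TCPTP1−336). Read ex 358/em 455 nm continuously 10 min at 37 °C; triplicate; log(inhibitor)-response fit.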

[3] = target: T2, Tyrosine-protein phosphatase non-receptor type 1 (Homo sapiens) (UniProt P18031); assay: Binding affinity to human N-terminal His6-tagged PTP1B catalytic domain (1 to 298 residues) expressed in Escherichia coli strain Rosetta2 (DE3) by NMR spectroscopy
T2 sequence (whole entry): T1 sequence (P18031 whole entry)
Outline: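 100 μM 2H(~70%)/15N-labelled PTP1B1−298 in 100 mM d11-Tris pH 7.5, 75 mM NaCl, 10% D2O at 20 °C. Compound added to 250 μM (0.5% DMSO-d6); 1H,15N TROSY at 800 MHz against DMSO-only reference; amide chemical shift perturbations computed.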

[4] = target: T3, Tyrosine-protein phosphatase non-receptor type 2 (Homo sapiens, UniProt P17706); assay: Inhibition of human N-terminal His6-tagged TCPTP catalytic domain (1 to 296 residues) expressed in Escherichia coli strain Rosetta2 (DE3) using DiFMUP as substrate preincubated for 10 mins followed by substrate addition and measured after 10 mins by fluorescence assay; outline: as §2
T3 sequence (P17706 whole entry): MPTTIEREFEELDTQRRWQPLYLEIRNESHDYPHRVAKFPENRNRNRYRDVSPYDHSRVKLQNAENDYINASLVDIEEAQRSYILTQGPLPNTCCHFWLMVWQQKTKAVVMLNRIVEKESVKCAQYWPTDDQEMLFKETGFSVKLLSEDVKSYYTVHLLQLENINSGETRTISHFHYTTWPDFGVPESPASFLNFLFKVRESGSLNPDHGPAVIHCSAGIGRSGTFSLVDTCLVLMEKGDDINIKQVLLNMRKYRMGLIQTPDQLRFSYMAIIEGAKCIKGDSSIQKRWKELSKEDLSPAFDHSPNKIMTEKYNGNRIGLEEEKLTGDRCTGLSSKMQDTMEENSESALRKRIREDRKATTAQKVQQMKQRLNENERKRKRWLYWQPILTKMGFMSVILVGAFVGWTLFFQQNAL

[5] = target: T4, Tyrosine-protein phosphatase non-receptor type 2 (Homo sapiens) (UniProt P17706); assay: Inhibition of human N-terminal His6-tagged TCPTP catalytic domain (1 to 296 residues) expressed in Escherichia coli strain Rosetta2 (DE3) by NMR spectroscopy
T4 sequence (whole entry): T3 sequence (P17706 whole entry)

[6] = system: Mus musculus; assay: Antiobesity activity in high fat diet-induced obese Ptpn1fl/fl/Ptpn2fl/fl null C57BL/6 mouse assessed as reduction in body weight at 100 ug/kg, ip for 10 consecutive days; assay type: functional, organism-based; outline: as §1
[7] = target: T4, Tyrosine-protein phosphatase non-receptor type 2 (Homo sapiens); assay: Inhibition of human N-terminal His6-tagged TCPTP catalytic domain (1 to 336 residues) expressed in Escherichia coli strain Rosetta2 (DE3) using DiFMUP as substrate preincubated for 10 mins followed by substrate addition and measured after 10 mins in presence of 10 fold higher enzyme concentration by fluorescence assay
Outline: (§3)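 DiFMUP IC50 assay (1 nM enzyme, 10 min preincubation, substrate at Km, 37 °C, ex 358/em 455 nm), repeated as an aggregation check under three altered conditions: 10-fold enzyme (10 nM), 0.05% Tween 20, or 0.1 mg/mL BSA in buffer.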

[8] = target: T2, Tyrosine-protein phosphatase non-receptor type 1 (Homo sapiens); assay: Non-competitive inhibition of human N-terminal His6-tagged PTP1B catalytic domain (1 to 393 residues) expressed in Escherichia coli strain Rosetta2 (DE3) at 500 uM in presence of 4'-aminoxanilic acid by STD-NMR spectroscopic method
[9] = target: T3, Tyrosine-protein phosphatase non-receptor type 2; assay: Inhibition of human N-terminal His6-tagged TCPTP catalytic domain (1 to 336 residues) expressed in Escherichia coli strain Rosetta2 (DE3) using DiFMUP as substrate preincubated for 10 mins followed by substrate addition and measured after 10 mins by fluorescence assay; outline: as §2
[10] = target: T4, Tyrosine-protein phosphatase non-receptor type 2 (Homo sapiens); assay: Inhibition of human N-terminal His6-tagged TCPTP catalytic domain (1 to 336 residues) expressed in Escherichia coli strain Rosetta2 (DE3) using DiFMUP as substrate preincubated for 10 mins followed by substrate addition and measured after 10 mins in presence of 0.1 mg/ml BSA by fluorescence assay; outline: as §3
[11] = target: T2, Tyrosine-protein phosphatase non-receptor type 1 (Homo sapiens); assay: Inhibition of human N-terminal His6-tagged PTP1B catalytic domain (1 to 393 residues) expressed in Escherichia coli strain Rosetta2 (DE3) using DiFMUP as substrate preincubated for 10 mins followed by substrate addition and measured after 10 mins in presence of 0.1 mg/ml BSA by fluorescence assay; outline: as §3
[12] = target: T2, Tyrosine-protein phosphatase non-receptor type 1 (Homo sapiens); assay: Inhibition of human N-terminal His6-tagged PTP1B catalytic domain (1 to 298 residues) expressed in Escherichia coli strain Rosetta2 (DE3) up to 500 uM using pNPP as substrate preincubated for 10 mins followed by substrate addition and measured after 10 mins by […]

CC1=C(O)C(=O)C=C2C1=CC=C1[C@@]2(C)CC[C@@]2(C)[C@@H]3C[C@](C)(C(=O)O)CC[C@]3(C)CC[C@]12C [CELASTROL]
Activity [1]: inactive | IC50 [2]: 2.1 µM | Activity [3]: Active | IC50 [4]: 23 µM | Activity [5]: Active | Activity [6]: Active | inhibition [7]: Active | inhibition [8]: Active | IC50 [9]: 18.8 µM | inhibition [10]: Active | inhibition [11]: Active | inhibition [12]: Active

— ChEMBL document CHEMBL4371044, “Celastrol Promotes Weight Loss in Diet-Induced Obesity by Inhibiting the Protein Tyrosine Phosphatases PTP1B and TCPTP in the Hypothalamus” (J Med Chem, 2018)
